ChEMBL document CHEMBL1124192, “Cyclopentenylcytosine. A carbocyclic nucleoside with antitumor and antiviral properties” (J Med Chem, 1988)
Converted amounts (≈) assume the structure as drawn. “And” between values parts separate entries of the source, which are not always exact repeats. Identical values can stand only once.

What was measured:
L1210 [1] = assay: Compound was tested for antitumor activity against L1210 leukemia in mouse at dose 1 mg/kg administered intraperitoneally in experiment 1; assay type: functional; conditions: L1210, ip, route intraperitoneal
In short: (§1)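 Mice bearing L1210, L1210/ara-C, P388 or P388/ara-C leukaemia. Tumour implanted at the site each line names: ip, sc or ic. Drug given ip in physiologic saline on a QD1-9 schedule, at several dose levels per experiment. Life-span runs ended on day 30. Read-out is median % increase in life span versus tumoured untreated controls, with long-term survivors included.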

L1210 [2] = assay: Compound was tested for antitumor activity against L1210 leukemia in mouse at dose 2.25 mg/kg administered intraperitoneally in experiment 1; assay type: functional; conditions: L1210, ip, route intraperitoneal; in short: as §1
L1210 [3] = assay: Median percent increase in life span of tumored, treated mice relative to tumored, untreated controls after intraperitoneal dose 4 mg/kg daily (every 4th day); assay type: functional; conditions: Mus musculus, L1210, ip
Punta Toro virus = assay: Inhibitory dose of compound required to inhibit cytopathogenic effects of Punta toro virus with adames strain in vero cells; assay type: functional; conditions: read-out: ID50 (the source's name)
P388 [4] = assay: Compound was tested for antitumor activity against P388/ara-C leukemia in mouse at dose 1.5 mg/kg administered intraperitoneally in experiment 2; assay type: functional; conditions: P388, ip, route intraperitoneal; in short: as §1
L1210 [5] = assay: Number of 60-day survivors out of 10 tested at dose 1 mg/kg administered intraperitoneally; assay type: functional, Mus musculus; conditions: route intraperitoneal
P388 [6] = assay: Compound was tested for antitumor activity against P388 leukemia in mouse at dose 1.5 mg/kg administered intraperitoneally in experiment 2; assay type: functional; conditions: P388, ip, route intraperitoneal; in short: as §1
[7] = Ratio of minimum drug concentration to ID50 of the compound (Indiana strain); assay type: ADME
M5076 = assay: Compound was tested for antitumor activity against M5076 leukemia in mouse at dose 0.5 mg/kg administered intraperitoneally in experiment 1; assay type: functional; conditions: M5076, ip, route intraperitoneal
In short: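 Mice bearing M5076 tumour. Drug given ip in physiologic saline, daily on days 1-13, at several dose levels. Experiment ended on day 30. Read-out is median % increase in life span versus untreated tumoured controls, with long-term survivors included.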

Mus musculus [8] = assay: Compound was tested for antitumor activity against human LOX melanoma tumor xenografts in athymic mice at dose 1.5 mg/kg administered intraperitoneally in experiment 2; assay type: functional; conditions: ip, route intraperitoneal
In short: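 Athymic mice carrying human LOX melanoma. Drug given ip in saline on a QD1-9 schedule, at several dose levels. Life-span experiment ended on day 30. Read-out is % increase in life span versus untreated tumoured controls, with long-term survivors included.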

Yellow fever virus [9] = assay: Inhibitory dose of compound required to inhibit cytopathogenic effects of yellow fever virus with asibi strain in vero cells; assay type: functional; conditions: read-out: ID50 (the source's name)
[10] = Ratio of minimum drug concentration to ID50 of the compound(Asibi strain); assay type: ADME; conditions: read-out: Therapeutic index
Human alphaherpesvirus 3 [11] = assay: Compound was tested for antiviral activity against Varicella-Zoster from human diploid foreskin cells in mono layer culture at 0.32 ug/ml; assay type: functional
In short: (§2)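 VZV isolate DM625 on Huf cells (human diploid foreskin monolayers). Inoculum was left on after 1 h adsorption at 37 °C. Drug overlay in MEM + 2% FBS without agarose, refed with fresh drug at 72 h, in 2% CO2. Cells fixed in 10% formalin and stained with methylene blue; plaques counted day 6. % plaque reduction versus untreated virus controls, triplicates.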

L1210 [12] = assay: Median percent increase in life span of tumored, treated mice relative to tumored, untreated controls after intraperitoneal dose 0.5 mg/kg daily(for every 3 hr); assay type: functional; conditions: Mus musculus, L1210, ip
Mus musculus [13] = assay: Compound was tested for antitumor activity against human A549 lung tumor xenografts in athymic mice at dose 1.5 mg/kg administered subrenal capsule in experiment 1; assay type: functional
L1210 [14] = assay: Number of 60-day survivors out of 10 tested at dose 2.25 mg/kg administered intraperitoneally; assay type: functional, Mus musculus; conditions: route intraperitoneal
L1210 [15] = assay: Compound was tested for antitumor activity against L1210/ara-C leukemia in mouse at dose 1.5 mg/kg administered intraperitoneally; assay type: functional; conditions: L1210, ip, route intraperitoneal; in short: as §1
Cytomegalovirus [16] = assay: Log value for antiviral activity against Cytomegalovirus (AD169) from MRC5 diploid human embryonic lung cells at 0.32 ug/mL; assay type: functional
In short: (§3)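 CMV AD169 yield reduction in MRC5 cells. Subconfluent monolayers infected at MOI 0.2 PFU/cell for 1.5 h at 37 °C, rinsed, then fed drug in MEM + 2% FBS, in duplicate. Drug refed on day 3, cultures harvested on day 6 by freeze-thaw and pooled. Yield titrated by plaque assay under 0.25% agarose overlay for 5–6 days, then formalin-fixed and methylene blue-stained for plaque counts.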

[17] = Ratio of minimum drug concentration to ID50 of the compound (Adames strain); assay type: ADME; conditions: read-out: Therapeutic index
Human alphaherpesvirus 3 [18] = assay: Compound was tested for antiviral activity against Varicella-Zoster from human diploid foreskin cells in mono layer culture at 0.1 ug/ml; assay type: functional; in short: as §2
L1210 [19] = assay: Number of 60-day survivors out of 9 tested at dose 1.5 mg/kg administered intraperitoneally; assay type: functional, Mus musculus; conditions: route intraperitoneal
P388 [20] = assay: Compound was tested for antitumor activity against P388/ara-C leukemia in mouse at dose 1.5 mg/kg administered intraperitoneally in experiment 1; assay type: functional; conditions: P388, ip, route intraperitoneal; in short: as §1
Cytomegalovirus [21] = assay: Log value for antiviral activity against Cytomegalovirus (AD169) from MRC5 diploid human embryonic lung cells at 1 ug/mL; assay type: functional; in short: as §3
[22] = Ratio of minimum drug concentration to ID50 of the compound ([…] strain); assay type: ADME; conditions: read-out: Therapeutic index
Cytomegalovirus [23] = assay: Log value for antiviral activity against Cytomegalovirus (AD169) from MRC5 diploid human embryonic lung cells at 32 ug/mL; assay type: functional; in short: as §3
L1210 [24] = assay: Compound was tested for antitumor activity against L1210 leukemia in mouse at dose 1 mg/kg administered intracerebrally in experiment 2; assay type: functional; conditions: L1210, central; in short: as §1
Cytomegalovirus [25] = assay: Log value for antiviral activity against Cytomegalovirus (AD169) from MRC5 diploid human embryonic lung cells at 10 ug/mL; assay type: functional; in short: as §3
P388 [26] = assay: (§4) Log cell kill at the end of treatment at dose 1 mg/kg administered intraperitoneally; assay type: functional, Mus musculus; conditions: route intraperitoneal
L1210 [27] = assay: as §4; assay type: functional, Mus musculus; conditions: route intraperitoneal
Mus musculus [28] = assay: Compound was tested for antitumor activity against human MX-1 mammary tumor xenografts in athymic mice at dose 1.5 mg/kg administered subrenal capsule in experiment 1; assay type: functional
Vero [29] = assay: Cytotoxicity of compound was determined by reduction in number of viable vero monolayer cells after treatment with 100 ug/mL for 4 days; assay type: functional, Chlorocebus sabaeus
In short: (§5)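 Vero monolayers in duplicate cultures, exposed to each drug concentration in medium at 37 °C in a CO2 incubator for 4 days. Viable cells counted by trypan blue exclusion, and % reduction calculated against untreated control cultures.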

Cytomegalovirus [30] = assay: Log value for antiviral activity against Cytomegalovirus (AD169) from MRC5 diploid human embryonic lung cells at 3.2 ug/mL; assay type: functional; in short: as §3
Vero [31] = assay: Cytotoxicity of compound was determined by reduction in number of viable vero monolayer cells after treatment with 10 ug/mL for 4 days; assay type: functional, Chlorocebus sabaeus; in short: as §5
Human alphaherpesvirus 3 [32] = assay: Compound was tested for antiviral activity against Varicella-Zoster from human diploid foreskin cells in mono layer culture at 100 ug/ml; assay type: functional; in short: as §2
Yellow fever virus [33] = assay: Tested for inhibition of virus-induced cytopathogenic effect and cytotoxicity of compound against yellow fever virus with asibi strain vero cell; assay type: functional
Human alphaherpesvirus 3 [34] = assay: Compound was tested for antiviral activity against Varicella-Zoster from human diploid foreskin cells in mono layer culture at 0.01 ug/ml; assay type: functional; in short: as §2
Cytomegalovirus [35] = assay: Log value for antiviral activity against Cytomegalovirus (AD169) from MRC5 diploid human embryonic lung cells at 0.1 ug/mL; assay type: functional; in short: as §3

**Q.** Which results are given for Nc1ccn([C@@H]2C=C(CO)[C@@H](O)[C@H]2O)c(=O)n1?
**A.** ILS at 1 mg/kg (L1210 [1]): 212%; ILS at 2.25 mg/kg (L1210 [2]): 125%; ILS at 4 mg/kg (L1210 [3]): 91%; IC50 (Punta Toro virus): 1.01 µg/mL (≈ 4.22 µM); ILS at 1.5 mg/kg (P388 [4]): 133%; No. of survivors (L1210 [5]): 6; ILS at 1.5 mg/kg (P388 [6]): 69%; Therapeutic index [7]: 0.4; selectivity ratio ([7]; read-out: Therapeutic index): 0.6; ILS at 0.5 mg/kg (M5076): 5%; ILS at 1.5 mg/kg (Mus musculus [8]): 80%; IC50 (Yellow fever virus [9]): 5.05 µg/mL (≈ 21.1 µM); selectivity ratio [10]: 0.1; Plaque reduction (Human alphaherpesvirus 3 [11]): 33%; ILS at 0.5 mg/kg (L1210 [12]): 116%; ILS at 1.5 mg/kg (Mus musculus [13]): -59%; No. of survivors (L1210 [14]): 6; ILS at 1.5 mg/kg (L1210 [15]): > 650%; Reduction in virus yield (Cytomegalovirus [16]): 1.3 pfu/ml; selectivity ratio [17]: 0.3; Plaque reduction (Human alphaherpesvirus 3 [18]): 21%; No. of survivors (L1210 [19]): 5 count; ILS at 1.5 mg/kg (P388 [20]): 165%; Reduction in virus yield (Cytomegalovirus [21]): 1.4 pfu/ml; selectivity ratio [22]: 3.1; Reduction in virus yield (Cytomegalovirus [23]): 2 pfu/ml; ILS at 1 mg/kg (L1210 [24]): 42%; Reduction in virus yield (Cytomegalovirus [25]): 1.9 pfu/ml; LCK (P388 [26]): 0.9; LCK (L1210 [27]): >6 and >5.8; ILS at 1.5 mg/kg (Mus musculus [28]): 100%; Reduction (Vero [29]): 66%; Reduction in virus yield (Cytomegalovirus [30]): 1.5 pfu/ml; Reduction (Vero [31]): 64%; Plaque reduction (Human alphaherpesvirus 3 [32]): 41%; Virus rating (Yellow fever virus [33]): 0.9; Plaque reduction (Human alphaherpesvirus 3 [34]): 0%; Reduction in virus yield (Cytomegalovirus [35]): 0.8 pfu/ml
